Assay outcomes from PubChem.
Ba/F3 V617F tox: lowers viability of Ba/F3 cells expressing EpoR and JAK2V617F. ATP luminescence. inhibition, % at 5.6 µM. hit rate 1.1% among 220,000. AID 1446;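 active = inhibition above the campaign mean plus 3 SD over all tested compounds, cut at about 24% in these data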;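 also: cytokine-independent growth of Ba/F3 cells driven by EpoR plus mutant JAK2; 0% = DMSO-treated cells and 100% = JAK inhibitor I control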
b-catenin transl: beta-catenin nuclear translocation modulation. HeLa beta-catenin nuclear translocation, immunofluorescence imaging. nuclear translocation activity, % at 5 µM. hit rate 0.3% among 190,000. AID 1665;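 active = nuclear translocation activity above 50% at 5 µM, with a well cell count of 50 or more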;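 also: per-cell ratio of nuclear to cytoplasmic median beta-catenin stain intensity; plate controls were DMSO negative control for no effect and GSK-3 inhibitor IX positive control for full effect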
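System: HeLa cells, endogenous beta-catenin; compound dosing: 5 µM primary single dose, 0.1% DMSO, 0.02–20 µM confirmation series; incubation: 24 h compound exposure at 37°C, 5% CO2; signal: beta-catenin immunofluorescence imaging with DAPI; evaluation: % activation, nuclear-to-cytoplasmic median beta-catenin signal ratio per cell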
BaF3 tox: reduces parental Ba/F3 cell viability, JAK2V617F counter-screen; CellTiter-Glo ATP luminescence; inhibition, % at 5.6 µM; hit rate 1.1% among 220,000;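 active = inhibition above a per-campaign cutoff, the mean inhibition of all tested compounds plus 3 SD, cut at about 27% in these data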;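 also: 0% = DMSO wells and 100% = JAK Inhibitor I control wells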
MT stabilize HCS: microtubule stabilization, imaging screen; AID 2205; HeLa tubulin immunostaining HCS, 24 h; share of cells brighter than vehicle mean+2SD; % tubulin-high responders, % at 10 µM; hit rate 0.83% among 200,000;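 active = plate Z-score above 3 for both tubulin-high and condensed-nucleus cell shares, with cell loss under 80%, at 10 µM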;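 also: anti alpha tubulin signal scored within the nucleus-defined area of each cell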
APP 5UTR inh: APP translation inhibition. SH-SY5Y APP 5'UTR-luciferase reporter, luminescence. inhibition, % at 2 µM. hit rate 0.82% among 190,000. AID 1285;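 active = inhibition above a set limit, derived from the sample mean plus 3 SD, cut at about 45% in these data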
L major viab: inhibitors of Leishmania major promastigote growth; inhibition, % at 10 µM; AID 1063; hit rate 9% among 200,000; Leishmania major promastigotes, resazurin fluorescence viability; in the data active = inhibition above about 50%;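 also: promastigotes grown with compound for 44 hours at 28 °C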
Numbers without * were called inactive; . = not tested or not shown. In the library only some 9.6% were active in any assay of this set; here they are far more common.

SMILES | Ba/F3 V617F tox | b-catenin transl | BaF3 tox | MT stabilize HCS | APP 5UTR inh | L major viab
C/C(N)=C(/C#N)C(=O)CSc1nnc(COc2ccccc2Cl)o1 | 0 | 0 | 95* | 3 | 6 | -2
O=C1/C(=C/c2cccnc2)SC(=S)N1C1CCS(=O)(=O)C1 (centres undefined) | -6 | 0 | -2 | 4 | 6 | 92*
O=C1NC(SCCCF)=N/C1=C/c1ccc(-n2cncn2)cc1 | -4 | 0 | -3 | . | . | .
CCOCCCNC(=S)N1C2CCC1CC(NC(=O)NC13CC4CC(CC(C4)C1)C3)C2 (centres undefined) | -3 | 2 | 4 | 3 | -6 | -6
O=C(NCCN1CCCCC1)c1ccc(Oc2cc(Cl)cc(Cl)c2)o1 | 2 | 4 | -4 | . | . | .
Oc1cc2c(cc1C(c1ccc(Cl)c(Cl)c1)N1CCCC1)OCO2 (centres undefined) | -2 | 3 | 4 | 3 | 0 | 11
CCOC(=O)C1CCN(C(=O)COc2ccc(S(=O)(=O)N3CCCC3)cc2C)CC1 | -1 | -3 | 9 | 2 | -9 | -2
CCCC(NCC(O)COc1ccc(-c2ccccc2)cc1)c1ccccc1 (centres undefined) | -1 | -1 | -3 | 22* | 14 | 82*
Cc1cc(C)n(Cc2n[nH]c(=S)n2Cc2ccccc2)n1 | -3 | 0 | 4 | 2 | 5 | -5
O=C(Cc1ccc(-n2c(=O)c3ccccc3n(Cc3ccccc3F)c2=O)cc1)NCC1CCCO1 (centres undefined) | -1 | -1 | 8 | 3 | -2 | 99*
Cc1cc(/C=C(/C#N)c2cccc(F)c2)c(C)n1-c1cccnc1 | -3 | 1 | -2 | 2 | -45 | 99*
COc1ccc(C(=O)OCCOc2ccccc2C(C)=O)c(O)c1 | 4 | -1 | 5 | 1 | 14 | 19
O=C(Cn1c(=O)oc2cc(S(=O)(=O)N3CCCC3)ccc21)NCc1ccc(F)cc1 | -2 | . | 6 | 5 | 11 | 98*
CC1CCC(C(C)C)C(OC(=O)CSc2nnc(N)s2)C1 (centres undefined) | -3 | -2 | 3 | 2 | -5 | 64*
COc1ccc(C(=O)NCCCc2nc3ccccc3n2Cc2ccccc2C)cc1OC | 1 | -3 | 3 | 3 | -10 | 77*
CCc1cc(=O)oc2c(C)c(OS(C)(=O)=O)ccc12 | 2 | . | 5 | 9 | -11 | 5
O=[N+]([O-])c1cc(S(=O)(=O)C(F)(F)F)ccc1N1CCN(c2ccccc2)CC1 | -1 | 0 | 0 | 2 | 0 | 68*
C=CCOc1ccc2nc(NC(=O)OC)[nH]c2c1 | 78* | 109* | 79* | 38* | . | 12
O=C(NN1C(=O)C2C3c4ccccc4C(c4ccccc43)C2C1=O)C1CC1 (centres undefined) | -3 | 1 | 6 | 3 | 4 | -5
O=C(Nc1nc(-c2cc3ccccc3oc2=O)cs1)c1ccc(Br)o1 | -2 | -2 | 2 | 2 | 6 | 0
CS(=O)(=O)N(CC(=O)NCc1ccncc1)C1CCCCC1 | -3 | 0 | 0 | 3 | 17 | -6
CC(C)C(=O)Nc1nnc(CSCc2ccccc2F)s1 | -2 | . | 3 | 1 | -15 | 91*
COc1cc(O)c(C(CC(=O)N2CCOCC2)c2cc(OC)c(OC)c(OC)c2)c(OC)c1 (centres undefined) | . | 0 | . | . | . | .
CC(C)(C)NC(=O)Cc1ccc(S(=O)(=O)N2CCCC2)s1 | -1 | -2 | 5 | 3 | 16 | -6
COc1ccc(/C=N/NC(=O)Cn2ccnc2C)cc1OC | -1 | -1 | 0 | . | . | .
Cc1ccc(C(C(=O)NC2CCCCC2)N(C(=O)CCCC(=O)Nc2ccccn2)c2ccc3c(c2)OCCO3)cc1 (centres undefined) | -2 | 0 | 3 | 4 | -19 | 68*
CCCCC(=NCCc1c(C)[nH]c2ccc(OC)cc12)C1=C(O)CC(c2ccccc2)CC1=O (centres undefined) | -3 | 17 | 4 | 17* | 78* | 17
O=C(c1ccc(S(=O)(=O)N2CCCCC2)cc1)N(c1ccccn1)C1CCCCC1 | -6 | 1 | 2 | . | . | .
Cc1nn(-c2ccccc2)c2c1C(=O)N(Cc1ccccc1)C(=O)C(C)(C)C2 | -2 | 1 | 5 | 3 | -1 | 84*
CC(=O)NCCCc1nc2ccccc2n1Cc1ccccc1F | 2 | 0 | 3 | . | . | .
